# Screening results: PubChem BioAssay, The Scripps Research Institute Molecular Screening Center
# Most compounds without a hit are left out; they make up all but 3.4% or so of the library.
# MMP-13 inhibitor = blocks human MMP13 activity | MMP-13 fTHP FRET cleavage, Mca fluorescence | inhibition, % at 4 µM | 65,000 compounds, 0.07% hits | AID 570;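 active = inhibition above the mean of compound-free control plate wells plus 3 SD, cut at about 14% in these data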;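 note: 0% = DMSO wells and 100% = wells with reference MMP-13 inhibitor after basal subtraction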
# PKA inh = inhibitors of human protein kinase A. AID 524. PKA Kemptide phosphorylation, Kinase-Glo ATP luminescence. inhibition, % at 6 µM. P17612. 65,000 compounds, 0.1% hits;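 active = inhibition above the screen-wide mean inhibition plus 3 SD, cut at about 21% in these data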
# ROCK2 inh = inhibitors of human Rho kinase 2 | 60,000 compounds, 0.35% hits | inhibition, % at 6 µM | purified ROCK2, Kinase-Glo ATP depletion luminescence | O75116;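 active = inhibition above the screen-wide mean inhibition plus 3 SD, cut at about 18% in these data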;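 note: plate controls were DMSO wells for no effect and Y-27632 control wells after no-enzyme background subtraction for full effect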
# RORa activator = activates the human nuclear receptor RORA; P35398; CHO-K1 Gal4-RORA LBD luciferase reporter, luminescence; percent increase over mock-subtracted basal signal; activation, % at 10 µM; 65,000 compounds, 1.5% hits;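 active = activation above the mean of all tested compounds plus 3 SD, cut at about 49% in these data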;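 note: 0% = DMSO-treated RORA cells and 100% = added signal equal to DMSO minus mock-transfected cells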
# Target sequence (P35398 whole entry, looked up, the tested form may be a part): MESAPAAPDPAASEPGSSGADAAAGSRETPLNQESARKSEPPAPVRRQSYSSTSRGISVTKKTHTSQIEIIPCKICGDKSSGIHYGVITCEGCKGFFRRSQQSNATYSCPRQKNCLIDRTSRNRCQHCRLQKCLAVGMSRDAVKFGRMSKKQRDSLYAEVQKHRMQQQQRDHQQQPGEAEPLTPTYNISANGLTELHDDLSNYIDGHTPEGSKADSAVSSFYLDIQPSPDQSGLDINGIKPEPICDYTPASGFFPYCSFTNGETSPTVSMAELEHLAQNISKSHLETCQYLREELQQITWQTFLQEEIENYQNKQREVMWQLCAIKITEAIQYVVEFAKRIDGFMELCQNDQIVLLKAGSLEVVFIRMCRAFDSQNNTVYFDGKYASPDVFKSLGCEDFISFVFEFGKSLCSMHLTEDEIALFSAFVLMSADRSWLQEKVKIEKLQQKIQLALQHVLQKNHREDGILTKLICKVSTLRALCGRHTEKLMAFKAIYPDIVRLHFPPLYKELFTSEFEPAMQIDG
# JNK3 inh = inhibitors of human JNK3 kinase; inhibition, % at 8 µM; P53779; 60,000 compounds, 0.61% hits; purified JNK3 kinase activity, HTS; AID 746; in the data active = inhibition above about 17%;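 note: 0% = DMSO and 100% = reference inhibitor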
# SF-1 act = activators of human nuclear receptor SF-1; Q13285; CHO-K1 Gal4-SF-1 LBD luciferase reporter; % increase over DMSO SF-1-specific signal; activation, % at 10 µM; 65,000 compounds, 1.9% hits;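 active = activation above the mean activation of all tested compounds plus 3 SD, cut at about 50% in these data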
#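 System: CHO-K1 cells with Gal4–hSF-1 LBD chimera plus Gal4-driven luciferase; quantity: 4,000 CHO-K1 cells per well; compound: one dose, 10 µM compound, 1% DMSO; times: 20 h compound treatment, 37 °C; measured by: SteadyLite luciferase luminescence; read-out: percent activation versus DMSO; benchmarks: DMSO and mock-transfected background; replicates: one test per compound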
# Starred values were filed as active, the others as inactive; . = no result given.
SMILES,MMP-13 inhibitor,PKA inh,ROCK2 inh,RORa activator,JNK3 inh,SF-1 act
CCCc1cc(=O)n2[nH]c(-c3ccccc3)cc2n1,-37,14,6,52*,6,68*
CC1C(O)=C(c2nc3ccccc3[nH]2)C(=N)N1c1ccccc1 (stereo not drawn),1,11,5,26,-4,54*
O=C(CSc1nc2ccccc2o1)Nc1nc2c(s1)CCCC2,6,1,2,1,-2,12
COc1ccc(C(C)C)cc1S(=O)(=O)N1CCN(C)CC1,3,2,.,8,.,-9
CC1CN(C(=O)Nc2ccc3snnc3c2)c2ccccc21 (stereo not drawn),-4,5,2,25,0,31
COc1cc(C(=O)Nc2nccs2)ccc1OCc1c(C)noc1C,0,5,3,-6,21*,-14
O=C(c1ccc2c(c1)c(=O)oc1ccccc12)N1CCCCC1,0,-4,-2,50*,-4,42
CCCc1nc2c(sc3nc4c(cc32)COC(C)(C)C4)c(=O)n1Cc1ccco1,1,-8,-10,-1,0,-30
O=C(Nc1ccc(-c2nc3ccccc3[nH]2)cc1)c1ccco1,-3,-6,-8,34,-2,78*
CCCc1cc(NCCN2CCOCC2)n2c(nc3ccccc32)c1C#N,-93,-2,1,6,6,-4
O=C(NCc1ccco1)c1cc(-c2cccs2)on1,1,-5,0,67*,1,28
CCc1ccc(C(=O)NCc2cccs2)s1,4,13,8,10,-5,70*
O=C(NC1CCCC1)c1cccc(S(=O)(=O)N2CCCCC2)c1,5,8,-2,-12,-5,-1
CCOc1cc(-c2noc(-c3cccnc3)n2)ccc1OC,0,4,9,23,2,20
O=C(Nc1ccc(Nc2ccccc2)cc1)c1ccco1,7,0,3,60*,-11,87*
CC(=O)Nc1nc(C)c(-c2csc(Nc3ccc(O)cc3)n2)s1,3,8,9,-16,18*,-27
O=C(NCCN1C(=O)C2C3C=CC(C3)C2C1=O)Nc1ccc(Br)cc1 (stereo not drawn),1,4,1,84*,-14,84*
CCc1ccc(CCC(=O)Nc2ccc(C)c(C)c2)o1,1,5,3,19,3,56*
O=C(OCCN1CCCCC1)c1cc2ccccc2o1,-3,-2,.,-6,.,-13
CCOC(=O)Nc1cccc(OCC(=O)Nc2ccccc2OC)c1,1,3,3,-30,-3,-13
Cc1ccccc1OCC(=O)Nc1ccccc1CO,-5,-1,1,27,4,16
CC(=O)Nc1ccccc1OCC(=O)c1ccc2c(c1)OCO2,2,-1,.,65*,.,25
COc1ccc(NC2c3ccccc3C(=O)N2c2cccnc2)cc1Cl (stereo not drawn),1,-10,0,9,-2,-5
COc1ccc2nc(C)cc(N3CCOCC3)c2c1,8,-4,-5,4,-2,8
O=c1c2[nH]c3ccccc3c2ncn1C1CCCCC1,-3,0,-5,61*,0,20
SMILES,MMP-13 inhibitor,PKA inh,ROCK2 inh,RORa activator,JNK3 inh,SF-1 act
CCn1c(NC(=O)c2cccs2)c(-c2cccs2)c(=O)c2ccccc21,4,-4,-10,43,3,-22
COc1ccc2c(c1OC)C(=O)N1c3ccccc3C(=O)N(c3ccccc3F)C21 (stereo not drawn),-4,4,9,-25,0,15
COc1cccc(NC(=O)COc2ccccc2C(N)=O)c1,1,-2,-2,15,12,62*
CCOC(=O)c1ccc(Cn2cnc3ccccc3c2=O)cc1,3,7,2,-13,39*,8
COc1ccc(S(=O)(=O)N2Cc3ccccc3CC2C(=O)Nc2nccs2)cc1OC (stereo not drawn),1,10,6,18,2,71*
CCCc1cc(=O)n2[nH]c(-c3ccc(C)cc3)cc2n1,-23,3,6,79*,4,26
Cc1cc(NCCCN2CCOCC2)n2ncc(-c3ccc(Cl)cc3)c2n1,-71,4,4,62*,7,70*
COC(=O)c1c(NC(=O)c2ccc(C)o2)sc2c1CCCCC2,-23,13,4,34,5,52*
O=C(Nc1nc2ccc(S(=O)(=O)N3CCCC3)cc2s1)c1cccs1,-1,7,1,52*,-1,37
Cc1ccc(N2C(=O)c3n[nH]c(C)c3C2c2ccco2)cc1 (stereo not drawn),-3,-7,0,67*,1,41
COc1ccccc1OCC(=O)Nc1cccc(-c2nc3ccccc3o2)c1,-4,9,7,20,2,61*
COc1cc2ccccc2cc1C(=O)Nc1ccc(N2CCN(C)CC2)cc1,-1,12,9,59*,-15,36
O=C(Nc1nc(-c2ccccc2)cs1)c1cccs1,-1,9,6,57*,4,18
Cc1csc2ncc(C(=O)Nc3ccccc3Cl)c(=O)n12,-1,-8,-2,38,4,25
CCOc1cc(N2CCOCC2)c(OCC)cc1NS(=O)(=O)c1ccc(Cl)s1,1,3,1,79*,-4,19
Cn1c(SCC(=O)c2ccc3c(c2)OCO3)nnc1-c1ccccn1,5,8,8,-14,2,-2
CCOC(=O)c1c(C)nc(-c2ccccc2)nc1NC(C)=O,0,8,4,25,-2,26
CCOc1ccc(C(C)NC(=O)CCC(=O)O)cc1 (stereo not drawn),4,0,-3,-16,-5,-7
c1cncc(-c2nn3c(-c4ccncc4)nnc3s2)c1,3,6,10,17,-2,-8
O=C(Nc1nc(-c2ccc(Cl)s2)cs1)c1cccs1,-6,4,6,18,4,30
O=c1c2ccccc2nc2ccc(NCc3ccco3)nn12,-22,1,0,53*,1,9
N#Cc1nc(-c2ccc(OCc3ccccc3)cc2)oc1NCCCn1ccnc1,-53,12,6,26,3,20
CCn1c(NC(=O)Nc2ccccc2OC)nc2ccccc21,-12,-1,.,20,.,3
